Screens as filed in PubChem.
Cl transport mod – KCC2 cotransporter modulators, thallium flux, primary screen, cell-based, HEK293 KCC2, FluoZin-2 fluorescence, MLSMR | Solute carrier family 12 member 5 (Homo sapiens), Q9H2X9 | KCC2 cells, thallium flux FluoZin-2 fluorescence | B-score of Tl+ flux slope (higher = more flux/activation; lower = inhibition) at 10 µM | 2.2% of 190,000 active | AID 1456, 2008;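 active means thallium flux slope and its plate-corrected score both differing from the plate sample mean at a set confidence after two filtering rounds, in either direction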;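 further: slope of fluorescence scaled to starting intensity during 10 to 20 s after thallium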
m-calpain inh – inhibitors of pig calpain II, primary screen, biochemical, fluorogenic peptide substrate, 1536-well; inhibition, % at 16 µM; purified calpain II, 30 min; 0.37% of 220,000 active;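 active means inhibition above about 50%, limit read from the data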
ROMK mod – ROMK potassium channel modulators, primary screen, cell-based, thallium flux, MLSMR library. ATP-sensitive inward rectifier potassium channel 1 (Homo sapiens), P48048. Tet-inducible ROMK, thallium flux fluorescence; actives lie on both sides. B-score at 10 µM. 2% of 130,000 active. AID 1918, 2009;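 active means signal ratio slope over the read window, or its plate-corrected B-score, at least 3 SD from the plate mean, either direction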;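 further: B-score of the F/F0 ratio slope over 7 to 12 s after thallium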
Arbovirus anti – antivirals against arbovirus infection, primary screen, cell-based, full library, 10K replicate subset; 0.37% of 200,000 active; inhibition, % at 10 µM; arbovirus infection cell-based antiviral screen; in the data active means inhibition above about 30%
MDM2 E3 inh – MDM2-luciferase reporter signal enhancers, primary screen, MDM2 E3 ligase inhibitor project, cell-based, luminescence, 1536-well | E3 ubiquitin-protein ligase Mdm2 (Homo sapiens), Q00987 | signal enhancement, % at 5 µM | 0.11% of 210,000 active | cell-based MDM2 ubiquitination luciferase reporter, 2 h; 0 = plate control, 100 = twice control, blank-subtracted | AID 1230, 2008;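 active means signal enhancement of 30% or more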;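 further: luminescence tracks abundance of the self-degrading MDM2-luciferase fusion protein; higher signal means inhibition of MDM2 E3 ligase activity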
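Material: stable MDM2–luciferase fusion reporter cells / Quantity: 2000 cells/well / Dosing: single 5 µM compound dose, 0.2% final DMSO / Buffer or medium: DMEM / Schedule: 4 h cell settling then 2 h compound exposure, 37 °C / Detection: luminescence with SteadyLite reagent, 15 min at room temperature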
PKD1 kinase inh – inhibitors of human PKD1 kinase, biochemical, fluorescence polarization; Serine/threonine-protein kinase D1 (Homo sapiens), Q15139; PKD1 kinase fluorescence polarization assay; inhibition, % (test concentration not listed); 0.056% of 200,000 active; in the data active means inhibition above about 50%
Target sequence (Q15139 whole entry, looked up): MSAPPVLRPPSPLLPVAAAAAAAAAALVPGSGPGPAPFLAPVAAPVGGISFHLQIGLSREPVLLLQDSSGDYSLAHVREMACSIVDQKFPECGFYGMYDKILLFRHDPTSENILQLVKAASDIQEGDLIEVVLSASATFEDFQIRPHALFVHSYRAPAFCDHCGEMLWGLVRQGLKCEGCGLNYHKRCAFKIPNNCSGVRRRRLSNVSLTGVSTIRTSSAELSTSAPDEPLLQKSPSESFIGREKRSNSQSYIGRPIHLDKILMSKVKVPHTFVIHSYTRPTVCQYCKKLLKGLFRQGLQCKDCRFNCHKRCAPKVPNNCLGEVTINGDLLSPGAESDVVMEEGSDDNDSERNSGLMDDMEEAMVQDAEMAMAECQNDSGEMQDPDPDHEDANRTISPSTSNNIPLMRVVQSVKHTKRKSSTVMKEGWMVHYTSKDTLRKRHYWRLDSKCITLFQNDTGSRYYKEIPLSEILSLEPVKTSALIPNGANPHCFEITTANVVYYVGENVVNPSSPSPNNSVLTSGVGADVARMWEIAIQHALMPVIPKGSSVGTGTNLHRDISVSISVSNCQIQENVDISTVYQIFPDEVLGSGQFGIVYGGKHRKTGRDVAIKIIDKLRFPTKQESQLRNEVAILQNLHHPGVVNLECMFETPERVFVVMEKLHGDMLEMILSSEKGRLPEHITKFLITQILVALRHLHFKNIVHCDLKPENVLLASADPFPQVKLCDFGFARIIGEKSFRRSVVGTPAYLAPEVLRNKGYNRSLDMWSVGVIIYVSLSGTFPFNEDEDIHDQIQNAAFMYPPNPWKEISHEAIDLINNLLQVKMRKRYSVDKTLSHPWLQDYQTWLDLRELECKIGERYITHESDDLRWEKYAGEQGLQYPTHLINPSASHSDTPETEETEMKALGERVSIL
ROMK retest – ROMK channel modulator hit retest, confirmation, cell-based, thallium flux, duplicate, resupplied hits; shares compounds with ROMK mod; fluorescence ratio; hits give low values; normalized thallium flux (F/F0 slope) at 10 µM; 54% of 3,000 active; AID 1917, 2009;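 active means Flux at 10 µM at least 3 SD below or above vehicle control mean in one or both replicates; inconclusive means no clear call, values can overlap the other calls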
Starred values were filed as active, the others as inactive. Hits are enriched below; roughly 3.7% of the tested compounds scored in any of these assays.

How did Cc1cc(Nc2ccccc2)nc2cc(O)ccc12 do in these assays?
Cl transport mod: -1.6; m-calpain inh: -14; ROMK mod: 0.14; Arbovirus anti: 9; PKD1 kinase inh: -4

How did COc1cc(-c2cc(-c3ccc(O)cc3)nc(N)c2C#N)ccc1O do in these assays?
Cl transport mod: -2; m-calpain inh: -20; ROMK mod: 4.2*; Arbovirus anti: -6; MDM2 E3 inh: -19; PKD1 kinase inh: 7; ROMK retest: 0.089

What do the screens show for `S=c1[nH]nc(-c2ccc3ccccc3n2)n1-c1ccccc1`?
Cl transport mod: 1.6; m-calpain inh: 8; Arbovirus anti: -2; MDM2 E3 inh: -2; PKD1 kinase inh: 9

Results for N#C/C(=C/c1ccc(N2CCCCC2)o1)C(=O)Nc1ccc(Cl)cc1 ?
m-calpain inh: -15; Arbovirus anti: 3; MDM2 E3 inh: -8; PKD1 kinase inh: -2; ROMK retest: 0.048*

How did O=C(NCCc1ccccc1)c1ccc(CS(=O)(=O)Cc2ccccc2F)o1 do in these assays?
Cl transport mod: -1.2; m-calpain inh: -73; ROMK mod: 0.043; Arbovirus anti: 5; MDM2 E3 inh: -8; PKD1 kinase inh: 1

What do the screens show for `CCOc1ccc(-n2c(COc3ccc(C)cc3)nnc2SCC(N)=O)cc1`?
Cl transport mod: 1.3; m-calpain inh: 17; ROMK mod: 1.1; Arbovirus anti: 12; MDM2 E3 inh: -27; PKD1 kinase inh: -17

How did COC1=C(N)C(=O)c2nc(-c3nc(C(=O)O)c(C)c(-c4ccc(OC)c(OC)c4O)c3N)ccc2C1=O do in these assays?
Cl transport mod: 0.56; m-calpain inh: 3; Arbovirus anti: -43; PKD1 kinase inh: 7; ROMK retest: 0.057*

What do the screens show for `Cc1cccc(N2CCN(C(=O)CC(NC(=O)c3ccccc3Cl)c3ccccc3)CC2)c1C` (stereo unspecified)?
Cl transport mod: -1.4; m-calpain inh: -57; ROMK mod: -4.7*; Arbovirus anti: -27; MDM2 E3 inh: -5; PKD1 kinase inh: 9; ROMK retest: 0.054*

What do the screens show for `O=C(O)c1cccc(CN2C(=O)S/C(=C/c3cccc([N+](=O)[O-])c3)C2=O)c1`?
Cl transport mod: -1.4; m-calpain inh: 8; ROMK mod: -12*; MDM2 E3 inh: -3; ROMK retest: 0.03*

What do the screens show for `O=C(c1ccccc1)C1CN(Cc2ccccc2)CCC1(O)c1ccccc1` (stereo unspecified)?
Cl transport mod: -0.25; m-calpain inh: 45; ROMK mod: -0.18; Arbovirus anti: -4; MDM2 E3 inh: 6; PKD1 kinase inh: -8

How did COc1ccccc1C(=O)O/N=C(\N)c1ccccn1 do in these assays?
Cl transport mod: -0.075; m-calpain inh: 22; MDM2 E3 inh: -21; ROMK retest: 0.083

What do the screens show for `CCOC(=O)/C(=C\c1cccnc1)C(=O)c1cc(C(C)=O)c(Nc2ccccc2)s1`?
Cl transport mod: -0.43; m-calpain inh: -51; ROMK mod: -3*; Arbovirus anti: -36; MDM2 E3 inh: -18; PKD1 kinase inh: -4; ROMK retest: 0.05*

What do the screens show for `Cc1ccc(C(C(=O)NC2CCCC2)N(Cc2ccc3c(c2)OCO3)C(=O)c2snc(C(N)=O)c2N)cc1` (stereo unspecified)?
m-calpain inh: -20

How did Cc1csc2c(N3CCN(C(=S)Nc4ccc(F)cc4F)CC3)ncnc12 do in these assays?
Cl transport mod: -1.5; m-calpain inh: -17; ROMK mod: -3.3*; MDM2 E3 inh: -12; ROMK retest: 0.061*

Results for CCN(C1CCCCC1)S(=O)(=O)c1ccc(OC)c(C)c1 ?
Cl transport mod: -0.52; m-calpain inh: 6; ROMK mod: -3.4*; Arbovirus anti: -2; MDM2 E3 inh: -2; PKD1 kinase inh: 2; ROMK retest: 0.066*

Results for COc1ccc(C(=O)NCC(=O)OCc2ccccc2F)cc1 ?
Cl transport mod: -0.05; m-calpain inh: 5; ROMK mod: 0.047; Arbovirus anti: 2; MDM2 E3 inh: -7; PKD1 kinase inh: 3

How did Cc1ccc(O)c(C2=Nc3ccccc3C2(C)C)c1 do in these assays?
Cl transport mod: 2.1; m-calpain inh: 21; ROMK mod: 0.53; Arbovirus anti: -2; MDM2 E3 inh: -41; PKD1 kinase inh: 0

How did Fc1ccc(COc2ccc(Br)cc2CNCc2ccncc2)cc1 do in these assays?
m-calpain inh: 10; ROMK mod: -2.7*; Arbovirus anti: -15; MDM2 E3 inh: -3; PKD1 kinase inh: -11; ROMK retest: 0.063*

How did CCOC(=O)CNC(=O)Cc1ccc(OC)cc1 do in these assays?
Cl transport mod: 0.029; m-calpain inh: -2; ROMK mod: -0.42; MDM2 E3 inh: -16

What do the screens show for `CCOc1ccc(-c2nc(CSCC(=O)N3CCN(c4cccc(OC)c4)CC3)c(C)o2)cc1`?
m-calpain inh: 6; Arbovirus anti: 19; MDM2 E3 inh: -77; PKD1 kinase inh: -5; ROMK retest: 0.067*

What do the screens show for `N#Cc1ccsc1NC(=O)c1cccc([N+](=O)[O-])c1`?
Cl transport mod: -1.1; m-calpain inh: -37; ROMK mod: -0.21; Arbovirus anti: -6; MDM2 E3 inh: -8; PKD1 kinase inh: -2

How did CCN1/C(=C/c2ccc3ccccc3[n+]2CC)C=Cc2ccccc21 do in these assays?
Cl transport mod: -3.6; m-calpain inh: 33; ROMK mod: -4.7*; Arbovirus anti: -29; MDM2 E3 inh: -33; PKD1 kinase inh: 7; ROMK retest: 0.038*

What do the screens show for `CC(C)Sc1nc2c([nH]1)c(=N)ncn2Cc1ccccc1`?
Cl transport mod: -0.88; m-calpain inh: -7; ROMK mod: -4.4*; Arbovirus anti: 11; MDM2 E3 inh: -5; PKD1 kinase inh: 0; ROMK retest: 0.057*
